The values below come from ChEMBL document CHEMBL4304834, “3-Amino-chromanes and Tetrahydroquinolines as Selective 5-HT2B, 5-HT7, or σ1 Receptor Ligands” (ACS Med Chem Lett, 2019).

Molecules are shown by their SMILES. The source made the active and inactive calls. The rule behind the calls is not given here.

Usually inhibition stands for the share of the control response that was lost under treatment.

For assay [1], the target named is T1, 5-hydroxytryptamine receptor 2B (Homo sapiens, UniProt P41595). Description: Displacement of [3H]-LSD from human recombinant 5-HT2B receptor stably expressed in HEK cells after 90 mins by microbeta scintillation counting method. In kind it is cell-based. In outline:
(§1)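 Run by NIMH Psychoactive Drug Screening Program. Otherwise, competition binding curves are generated and pKi is taken from a sigmoidal curve fit. Data are either triplicate measurements within one experiment, with the error from the fit, or the mean of repeated experiments, each run in triplicate.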
A general note: In a radioligand displacement assay an active substance lowers the binding of a labelled ligand.

Assay [2] concerns the target Sigma non-opioid intracellular receptor 1 (Homo sapiens, UniProt Q99720). Description: Displacement of [3H]-Pentazocine from human recombinant sigma1 receptor expressed in HEKT cells after 90 mins by microbeta scintillation counting method. The format is cell-based.
Assay [3] deals with T2, Sigma intracellular receptor 2 (Homo sapiens, UniProt Q5BJF2). Description: Displacement of […] from human recombinant sigma2 receptor expressed in HEKT cells after 90 mins by microbeta scintillation counting method. The format is cell-based. A digest of the protocol: as §1
T2 sequence (Q5BJF2 whole entry): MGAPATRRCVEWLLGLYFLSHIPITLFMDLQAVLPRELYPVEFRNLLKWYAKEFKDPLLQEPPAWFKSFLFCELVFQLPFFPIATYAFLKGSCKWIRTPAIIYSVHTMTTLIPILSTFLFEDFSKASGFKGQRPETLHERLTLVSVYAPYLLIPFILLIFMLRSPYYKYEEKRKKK
For assay [4], the target named is T1, 5-hydroxytryptamine receptor 2B. Description: Displacement of [3H]-LSD from human recombinant 5-HT2B receptor stably expressed in HEK cells at 10 uM after 90 mins by microbeta scintillation counting method relative to control. In kind it is cell-based. In outline:
(§2)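 Radioligand binding run by the NIMH Psychoactive Drug Screening Program. […] Otherwise Ki comes from sigmoidal curve fits of triplicate measurements in a single experiment, or is averaged over repeated experiments each run in triplicate.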

For assay [5], the target named is T3, 5-hydroxytryptamine receptor 1A (Homo sapiens, UniProt P08908).
T3 sequence (P08908 whole entry): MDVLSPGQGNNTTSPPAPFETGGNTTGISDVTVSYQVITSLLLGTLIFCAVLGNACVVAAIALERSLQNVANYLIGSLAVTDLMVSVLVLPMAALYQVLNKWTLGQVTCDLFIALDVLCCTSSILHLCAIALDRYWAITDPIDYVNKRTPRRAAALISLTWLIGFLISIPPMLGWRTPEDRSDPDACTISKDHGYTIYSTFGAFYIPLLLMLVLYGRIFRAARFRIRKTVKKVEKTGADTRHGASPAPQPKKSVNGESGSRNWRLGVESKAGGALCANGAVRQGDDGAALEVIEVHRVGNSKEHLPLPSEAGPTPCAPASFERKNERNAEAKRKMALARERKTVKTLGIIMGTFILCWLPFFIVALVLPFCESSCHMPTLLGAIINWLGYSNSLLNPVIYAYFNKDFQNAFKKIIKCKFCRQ
Put plainly: Displacement of [3H]-Way100635 from human recombinant 5-HT1A expressed in stable CHO cells after 90 mins by microbeta scintillation counting method. The format is cell-based. Conditions: read-out: pKi (converted). In outline:
as §1

In assay [6] the target is 5-hydroxytryptamine receptor 7 (Homo sapiens, UniProt P34969). Description: Displacement of [3H]-LSD from human recombinant 5-HT7 receptor expressed in stable HEK cells after 90 mins by microbeta scintillation counting method. The format is cell-based. Particulars: read-out: pKi (converted). In outline: as §1
5-hydroxytryptamine receptor 7, sequence (P34969 whole entry): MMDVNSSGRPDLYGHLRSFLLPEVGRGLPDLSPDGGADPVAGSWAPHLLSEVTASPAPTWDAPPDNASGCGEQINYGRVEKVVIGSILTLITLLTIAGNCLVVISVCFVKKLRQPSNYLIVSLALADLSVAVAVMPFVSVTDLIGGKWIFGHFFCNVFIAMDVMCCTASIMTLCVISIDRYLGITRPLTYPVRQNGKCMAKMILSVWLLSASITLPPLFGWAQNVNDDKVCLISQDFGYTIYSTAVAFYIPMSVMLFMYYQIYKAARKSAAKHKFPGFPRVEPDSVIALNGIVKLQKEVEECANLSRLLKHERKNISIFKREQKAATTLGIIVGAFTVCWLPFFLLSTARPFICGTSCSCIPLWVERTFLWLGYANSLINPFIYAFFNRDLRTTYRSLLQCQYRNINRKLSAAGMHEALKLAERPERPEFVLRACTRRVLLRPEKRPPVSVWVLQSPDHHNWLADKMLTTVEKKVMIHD
The target of assay [7] is T2, Sigma intracellular receptor 2. Put plainly: Displacement of […] from human recombinant sigma2 receptor expressed in HEKT cells at 10 uM after 90 mins by microbeta scintillation counting method relative to control. The format is cell-based. A digest of the protocol: as §2
Assay [8] has as its system 661W. Put plainly: Cytoprotective activity in mouse 661W cells assessed as inhibition of t-BHP induced oxidative stress by measuring increase in cell viability at 50 to 100 uM after 24 hrs by MTT assay (Rvb < 50%). In kind it is functional, cell-based. For orientation: Tetrazolium assays rely on reduction of a dye to a coloured formazan, in cell work by metabolically active cells.

Assay [9] has as its system 661W. Put plainly: Cytoprotective activity in mouse 661W cells assessed as reduction in tBHP-induced ROS level at 20 to 50 uM after 2 hrs by […] fluorescent microscopic analysis. In kind it is functional, cell-based. In outline: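 661W cells seeded on coverslips for 18 h, then exposed 2 h to 55 μM tBHP with or without test agent or (+)-pentazocine. ROS are detected with CellROX green dye by epifluorescence, with DAPI marking nuclei. Fluorescence intensity is quantified as mean ± SD from three independent experiments, each run in duplicate.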

The species named for assay [10] is Homo sapiens. Put plainly: Selectivity index, ratio of Ki for human recombinant 5-HT2B receptor to Ki for human recombinant sigma1 receptor.
Assay [11] is filed under the species Homo sapiens. Put plainly: Selectivity index, ratio of Ki for human recombinant sigma2 receptor to Ki for human recombinant sigma1 receptor. In outline: (§3)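 Both Ki values in each ratio come from NIMH Psychoactive Drug Screening Program radioligand binding. […] Other targets were given full binding curves, measured in triplicate, and Ki was taken from a sigmoidal curve fit. Some values were repeated in duplicate or triplicate independent experiments.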

The species entered for assay [12] is Homo sapiens. Put plainly: Selectivity index, ratio of Ki for human recombinant sigma2 receptor to Ki for human recombinant 5-HT2B receptor. In outline: as §3

Sigma non-opioid intracellular receptor 1, sequence (Q99720 whole entry): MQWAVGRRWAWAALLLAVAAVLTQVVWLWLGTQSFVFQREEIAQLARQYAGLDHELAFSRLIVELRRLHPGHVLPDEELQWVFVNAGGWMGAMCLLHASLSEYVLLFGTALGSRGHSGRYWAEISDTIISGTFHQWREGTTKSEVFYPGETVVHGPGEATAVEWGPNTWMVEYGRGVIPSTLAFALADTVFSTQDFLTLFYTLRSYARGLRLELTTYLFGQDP
T1 sequence (P41595 whole entry): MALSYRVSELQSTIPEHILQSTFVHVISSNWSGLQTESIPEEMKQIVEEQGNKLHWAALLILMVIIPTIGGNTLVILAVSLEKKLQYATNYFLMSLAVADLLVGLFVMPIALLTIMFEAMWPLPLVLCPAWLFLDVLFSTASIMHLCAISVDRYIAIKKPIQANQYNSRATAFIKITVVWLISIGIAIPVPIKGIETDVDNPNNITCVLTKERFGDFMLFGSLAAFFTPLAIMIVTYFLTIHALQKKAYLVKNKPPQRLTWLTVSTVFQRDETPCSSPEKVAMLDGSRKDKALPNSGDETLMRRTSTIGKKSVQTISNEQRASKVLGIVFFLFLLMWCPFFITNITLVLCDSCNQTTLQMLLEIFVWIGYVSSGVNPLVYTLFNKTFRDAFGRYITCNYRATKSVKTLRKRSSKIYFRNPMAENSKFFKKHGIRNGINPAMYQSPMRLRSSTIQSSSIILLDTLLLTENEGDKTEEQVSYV

As to `C[C@@]12COc3cc(O)ccc3[C@@H]1CCN2` (racemic), the Ki was over 10000 nM in assay [1] (read-out: pKi (converted)), over 10000 nM in [2] (read-out: pKi (converted)) and 1000 nM in assay [3]. Moreover, in [4], the inhibition was under 50%.
Consider `C[C@@]12COc3c(Br)cccc3[C@@H]1CCN2` (racemic), for which the Ki is 1000 nM in [5]; 20 nM in assay [1] (read-out: pKi (converted)); 398 nM in [6]; 501 nM in assay [2] (read-out: pKi (converted)); 631 nM in assay [3].
On to `CC[C@H]1c2c(ccc3ccccc23)OC[C@@]1(C)N` (racemic), for which the Ki in assay [5] was 316 nM; in assay [1] (read-out: Ki), 20 nM; in [6], 692 nM; in [2] (read-out: pKi (converted)) it was 1000 nM; in assay [3], 2000 nM.
For the compound `C[C@@]12COc3cc(OCc4ccccc4)ccc3[C@@H]1CCN2` (racemic), the values for the Ki in assay [1] (read-out: pKi (converted)), in [2] (read-out: pKi (converted)) and in assay [3] were 126 nM, 7.94 nM and 100 nM, respectively.
For the compound `CC(=O)N1CC[C@H]2c3ccccc3N(c3ccccc3)C[C@]21C` (racemic), the Ki is over 10000 nM in [1] (read-out: pKi (converted)) and 1260 nM in assay [3]. Besides, the inhibition in [4] was under 50%.
Consider `CC[C@H]1c2ccc(O)cc2OC[C@@]1(C)N` (racemic), for which the Ki in assay [1] (read-out: pKi (converted)), in assay [2] (read-out: pKi (converted)) and in assay [3] was over 10000 nM throughout. Besides, the inhibition in assay [4] and in assay [7] was under 50% in each case.
With `C[C@@]12COc3ccc(-c4ccccc4)cc3[C@@H]1CCN2` (racemic), the Ki in assay [1] (read-out: pKi (converted)) is 251 nM; in assay [6], 1000 nM; in [2] (read-out: pKi (converted)) it was 12.6 nM; in assay [3], 79.4 nM.
For the compound `CN1CC[C@H]2c3ccc(O)cc3OC[C@]21C` (racemic), the Ki in assay [1] (read-out: pKi (converted)) was 1000 nM; in assay [2] (read-out: pKi (converted)) it was 50.1 nM; in assay [3] it was 3980 nM.
As for `Cc1cc(C)c2c(c1)OC[C@@]1(C)NCC[C@@H]21` (racemic), the Ki was 79.4 nM in [1] (read-out: pKi (converted)), 1260 nM in assay [6], 63.1 nM in assay [2] (read-out: pKi (converted)) and 316 nM in assay [3].
On the same counts, the results for `C[C@@]12CN(c3ccc(Br)cc3)c3ccc(Br)cc3[C@@H]1CCN2` (racemic) are 316 nM, 200 nM, 158 nM and 79.4 nM.
For the compound `CC(C)=CCN1CC[C@]2(C)c3cc(O)ccc3C[C@H]1[C@H]2C`, the outcome in [8] was Active. Also, the inhibition result in [9] is “Active”.
`CC[C@H]1c2cc(-c3ccccc3)ccc2OC[C@@]1(C)N` (racemic): the Ki in assay [5] was 2000 nM; in assay [1] (read-out: pKi (converted)) it was 126 nM; in [2] (read-out: Ki), 16 nM; in assay [3], 316 nM. Moreover, the Ratio Ki in assay [10] is 10; in assay [11] it was over 200.
With `CC(=O)N1CC[C@H]2c3cccc(-c4ccccc4)c3OC[C@]21C` (racemic), the Ki in assay [1] (read-out: pKi (converted)) was 501 nM; in assay [3] it was 1260 nM.
Turning to `CN1CC[C@H]2c3ccccc3N(c3ccccc3)C[C@]21C` (racemic), the Ki in assay [5] was 200 nM; in [1] (read-out: pKi (converted)) it was 200 nM; in [6], 2.69 nM; in [2] (read-out: pKi (converted)), 162 nM; in assay [3], 158 nM.
As for `Cc1ccc(N2C[C@@]3(C)NCC[C@H]3c3cc(C)ccc32)cc1` (racemic), the Ki is 316 nM in assay [1] (read-out: pKi (converted)), 200 nM in assay [6], 251 nM in [2] (read-out: pKi (converted)) and 316 nM in assay [3].
Turning to `CC[C@H]1c2cc(OC)ccc2OC[C@@]1(C)N` (racemic), the Ki was 2510 nM in assay [5], 251 nM in assay [1] (read-out: pKi (converted)), 398 nM in assay [2] (read-out: pKi (converted)) and over 10000 nM in assay [3]. In addition, the inhibition in [7] was under 50%.
Regarding `CC[C@H]1c2ccc3ccccc3c2OC[C@@]1(C)N` (racemic), the Ki in assay [5] was 2510 nM; in [1] (read-out: Ki), 3.5 nM; in assay [6], 1000 nM; in assay [2] (read-out: pKi (converted)), 3160 nM; in assay [3], 316 nM. For the same compound, the Ratio Ki in [12] amounted to 150.
Take `CC(=O)N1CC[C@H]2c3ccc(O)cc3OC[C@]21C` (racemic): the Ki in [1] (read-out: pKi (converted)), in assay [2] (read-out: pKi (converted)) and in assay [3] was over 10000 nM in each case. In addition, the inhibition in [4] and in [7] was under 50% throughout.
On to `C[C@@]12COc3c(-c4ccccc4)cccc3[C@@H]1CCN2` (racemic), for which the Ki in assay [5] was 200 nM; in [1] (read-out: pKi (converted)), 158 nM; in assay [6], 23.4 nM; in assay [2] (read-out: pKi (converted)), 39.8 nM; in [3] it was 126 nM.
`CN1CC[C@H]2c3cccc(-c4ccccc4)c3OC[C@]21C` (racemic): the Ki in [5] is 200 nM; in [1] (read-out: pKi (converted)), 251 nM; in assay [6] it was 20 nM; in assay [2] (read-out: pKi (converted)) it was 50.1 nM; in assay [3] it was 316 nM.
As to `COc1ccc2c(c1)[C@@H]1CCN[C@]1(C)CO2` (racemic), the Ki in assay [1] (read-out: pKi (converted)) was 631 nM; in assay [6] it was 200 nM; in [2] (read-out: pKi (converted)), 126 nM; in assay [3] it was 3160 nM.
